Screening data deposited in PubChem BioAssay by several laboratories.
Most compounds without a hit are left out; they make up all but 2.2% or so of the library.
APP 5'UTR act = APP 5'UTR luciferase reporter activation. SH-SY5Y APP 5'UTR luciferase reporter, luminescence; zero percent = DMSO vehicle wells. 190,000 compounds, 1% hits. activation, % at 2 µM;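 active means activation above a set limit, based on mean plus 3 SD of controls, cut at about 140% in these data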
PPC-1+TRAIL kill = compounds killing PPC-1 cancer cells with TRAIL present (potentiator screen, no TRAIL-free arm); PPC-1 cells + TRAIL, ATPLite viability luminescence; cell killing (% activity), % at 4 µM or 5 µM; AID 1443; 220,000 compounds, 0.41% hits;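 active means cell killing above 50% in the first pass at 4 µM, then a duplicate retest at 5 µM averaging 50% or more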;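 further: plate controls were cells with TRAIL plus DMSO for no effect and medium-only wells lacking cells for full effect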
C8 TRAIL sens = sensitizes caspase-8 expressing cells to TRAIL; NB7+C8 cells + TRAIL, ATPlite viability luminescence; inhibition (viability loss, TRAIL sensitization), % at 10 µM; 360,000 compounds, 1% hits; AID 624354;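 active means compounds causing at least 50% loss of cell viability in the single-dose screen, relative to plate controls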
FLuc stim CS = affects firefly luciferase, flagging false hits in luciferase stimulation screens | ATPlite luciferase biochemical, luminescence, 10 min; 0 = ATP-free wells, 1 = DMSO control | activation factor at 10 µM | 200,000 tested, under 10 active;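 active means luciferase activation factor, scaled between plate controls, of at least 2 with compound at 10 µM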
Target sequence (P08659 whole entry, looked up): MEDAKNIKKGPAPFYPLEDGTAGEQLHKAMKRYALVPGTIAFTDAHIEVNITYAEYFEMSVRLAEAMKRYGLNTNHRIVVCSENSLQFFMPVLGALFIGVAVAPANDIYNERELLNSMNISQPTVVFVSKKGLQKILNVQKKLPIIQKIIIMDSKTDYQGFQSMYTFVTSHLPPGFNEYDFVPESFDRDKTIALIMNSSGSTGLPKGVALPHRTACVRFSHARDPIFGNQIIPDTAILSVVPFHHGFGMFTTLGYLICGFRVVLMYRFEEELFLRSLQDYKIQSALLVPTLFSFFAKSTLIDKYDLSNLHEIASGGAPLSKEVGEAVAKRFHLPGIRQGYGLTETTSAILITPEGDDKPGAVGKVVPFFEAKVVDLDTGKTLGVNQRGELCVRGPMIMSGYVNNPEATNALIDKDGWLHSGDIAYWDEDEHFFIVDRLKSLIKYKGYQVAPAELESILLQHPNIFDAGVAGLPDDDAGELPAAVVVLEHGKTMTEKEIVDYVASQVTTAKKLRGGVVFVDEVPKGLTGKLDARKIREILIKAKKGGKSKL
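test system = cell-free luciferase reagent | medium = PBS as buffer for the ATP substrate | dosing = test compounds dosed from 2 mM stocks in 100% DMSO | incubation = 10 min at ambient temperature | detection = luminescence measurement of luciferase light output | benchmarks = low control with PBS replacing ATP, high control enzyme plus ATP without compound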
NF-kB expr up = compounds increasing NF-kB expression in human neuronal cells; 190,000 compounds, 1.6% hits; NF-kB reporter expression; active compounds read high; AID 1239; fold change at 12.5 µM; in the data active means fold change above about 3.3
FLuc inh counter = counter-screen for luciferase assay inhibitors: firefly luciferase inhibition. AID 1006. 200,000 compounds, 1.5% hits. ATPLite firefly luciferase biochemical luminescence, 10 min. inhibition, % at 10 µM;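 active means inhibition above about 50% when tested at 10 µM, limit read from the data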
Numbers without * were called inactive; · = no result shown.

SMILES	APP 5'UTR act	PPC-1+TRAIL kill	C8 TRAIL sens	FLuc stim CS	NF-kB expr up	FLuc inh counter
CCCSc1cc(NCCOC(=O)CCC)c([N+](=O)[O-])c2nonc12	-11.3	11.1	-4.9	1.1	1.11	-5.1
CCC(=O)N1CCC(C)(C(=O)NCc2ccc(F)cc2)C1 (centres undefined)	·	·	-9.2	·	·	·
COc1ccc(S(=O)(=O)N2Cc3ccccc3CC2C(=O)Nc2nccs2)cc1OC (centres undefined)	162.9*	16.5	7.8	1.1	1.35	-6.1
CCOC(=O)c1cnc(Nc2nc3ccccc3o2)nc1CN1CCN(c2ccccc2)CC1	16.6	·	·	·	·	·
CC(=O)Nc1ccc(Nc2nc(-c3cc4ccccc4oc3=O)cs2)cc1	·	·	38.5	·	·	·
Cc1cccc(CS(=O)(=O)c2ncc(Cl)c(C(=O)NCc3ccccc3)n2)c1	·	·	-14.3	·	·	·
CCOc1ccc(/C=C\C(C)=N\O)cc1	121.2	34.4	33.5	0.3	5.14*	69.0*
O=c1c2c(nc3cc(-c4cccc(F)c4)[nH]n13)CCC2	109.3	25.0	22.4	0.5	4.2*	46.7
O=C(NCCC1=CCCCC1)c1[nH]c(C(F)(F)F)nc1-c1ccccc1	·	·	5.8	·	·	·
CCCc1ccc(-c2cc(C(=O)NCCc3ccc(S(N)(=O)=O)cc3)c3ccccc3n2)cc1	65.0	38.3	57.9*	0.4	1.79	64.2*
COc1cccc(C(=O)Nc2nnc(SCC(=O)NC3CC3)s2)c1	·	·	43.7	·	·	·
CCCCOCCCNC(=O)C[C@@H]1C[C@@]2(C(=O)OC)CC(C)(C)CC=C2N(Cc2ccc3c(c2)OCO3)C1=O	·	·	-15.8	·	·	·
O=[N+]([O-])c1cccnc1N/N=C/c1ccccc1O	-8.3	20.3	50.7*	1	1.84	-0.1
CCc1nc2ccc(C(=O)NCCOc3ccc(OC)cc3)cn2c1N(CC)Cc1ccc(OC)c(OC)c1	·	·	13.2	·	·	·
CCc1nnc(NC(=O)c2ccc(OC)cc2OC)s1	110.6	34.0	27.9	0.5	2.21	53.7*
CCCCn1nnnc1C(c1cccc2ccccc12)N1CCN(C/C=C/c2ccccc2)CC1 (centres undefined)	·	·	3.7	·	·	·
N/C(=N\OC(=O)c1cccc2ccccc12)c1cccnc1	63.1	18.3	6.3	0.7	1.9	34.2
c1ccc2sc(Nc3nc4cc5c(cc4s3)OCO5)nc2c1	195.0*	20.5	10.9	0.5	4.65*	45.7
Cc1ccc(NC(=O)c2noc3c2CCCCC3)cc1C	237.3*	-8.4	16.9	0.8	4.86*	15.9
CC(C)(C)c1ccc(C(=O)N2CCC2(C)C(=O)NS(=O)(=O)c2ccccc2Cl)cc1 (centres undefined)	·	·	-3.8	·	·	·
COc1ccccc1C/C(N)=N/OC(=O)c1ccc(C)c([N+](=O)[O-])c1	4.5	3.2	55.2*	1.1	3.29	-9.4
CCOc1cc(C2NN=C(c3ccccc3)S2)ccc1OCc1ccccc1Cl (centres undefined)	18.2	1.5	32.9	0.8	3.7*	20.3
CC(C)c1ccc(-n2nnnc2SCc2nc(N)nc(N)n2)cc1	·	·	-7.7	·	·	·
NC(=O)c1c(N)[nH]c(C(=O)c2ccccc2)c1-c1ccccc1Br	·	·	0.0	·	·	·
CCC/C=N/Nc1nc2ccccc2s1	82.2	14.2	-0.7	0.6	6.05*	36.2
SMILES	APP 5'UTR act	PPC-1+TRAIL kill	C8 TRAIL sens	FLuc stim CS	NF-kB expr up	FLuc inh counter
O=C(Nc1cccc([N+](=O)[O-])c1)c1ccc2ccccc2c1O	·	27.7	54.0*	·	·	·
COC(=O)c1ccc(-c2nc3cc(Cl)c(N)cc3s2)cc1	141.7*	32.7	83.0*	0.2	1.56	84.8*
O=C(/C=C/c1ccc(Cl)cc1Cl)N1CCc2ccccc21	103.2	38.5	61.0*	0.4	2.91	62.6*
CC(=O)c1ccc(N2CCN(c3ccc4cc(S(=O)(=O)N5CCC(C)CC5)ccc4n3)CC2)cc1	·	·	60.1*	·	·	·
Cc1cc(F)ccc1-c1cc(C(=O)NCc2cccs2)[nH]n1	·	·	-2.1	·	·	·
Cc1ccccc1NC(=O)/C=C/c1ccc([N+](=O)[O-])s1	-90.1	18.8	-29.8	1.1	9.78*	-5.1
CC(C)CC1C(=O)N(Cc2cn(Cc3ccco3)nn2)CCS(=O)(=O)N1Cc1ccc(-c2ccccc2)cc1 (centres undefined)	·	·	14.2	·	·	·
CC(C)Sc1nnc(NC(=O)c2ccc3c(c2)OCO3)s1	·	·	12.3	·	·	·
Cc1ccc(C)c(C(O)c2ncc(-c3ccc(F)cc3)[nH]2)c1 (centres undefined)	·	·	10.9	·	·	·
Cc1ccc2nc(CSc3nc(C)cc(C)c3C#N)[nH]c2c1	204.7*	33.0	8.8	1	2.91	4.0
CNC(=O)c1ccc(-c2ccc(OC)cc2)s1	99.1	36.1	30.6	0.4	4.58*	61.2*
O=C(Cc1ccccc1)Nc1cccc([N+](=O)[O-])c1	0.0	8.1	-2.3	1	1.16	-0.6
CCOC(=O)c1c(C)c(C(=O)Nc2cc(F)ccc2F)c(C)n1C	5.0	8.7	-7.8	1	4.33*	-4.0
COc1cc(C(=O)Nc2ccc3c(c2)OCCO3)ccc1OC(F)F	74.9	21.6	40.4	0.4	3.37*	59.2*
COc1ccc(CN2C(=O)CCCC2(C)c2nc3ccccc3[nH]2)cc1 (centres undefined)	·	·	10.1	·	·	·
Cc1ccccc1-c1cnc(C(O)c2cc(Cl)cc(Cl)c2)[nH]1 (centres undefined)	·	·	-11.2	·	·	·
O=C(NCC1CCCO1)c1cc(-c2ccc(Cl)cc2Cl)on1 (centres undefined)	66.5	44.7	45.0	0.3	3.39*	70.8*
Cc1ccc(C)c(N2CCN(C(=O)c3ccc(CSc4nc5ccncc5[nH]4)cc3)CC2)c1	15.8	12.3	10.2	1.1	0.42	-5.4
Cc1ccc(Nc2ncnc3ccccc23)cc1	149.3*	20.0	12.9	0.7	2.87	28.5
CCCOc1ccc(/C=N/Nc2ccccc2[N+](=O)[O-])c(O)c1	172.7*	17.7	41.8	0.8	0.86	22.1
COc1ccc(C2=Nc3ccccc3N(C(=O)c3ccc4ncccc4c3)C2C(=O)NC2CCCC2)cc1 (centres undefined)	·	·	-6.4	·	·	·
CCC(=O)Oc1ccc(NC(=O)c2ccc(S(=O)(=O)N3CCCC3)cc2)cc1	·	·	10.8	·	·	·
Cc1ccc2nc(N3C(=O)CNC3=S)sc2c1	·	33.9	31.8	·	·	·
COc1ccc(N/C=C/C(=O)c2ccc(Cl)cc2)cc1	151.8*	21.1	43.1	0.7	1.04	34.7
COc1cc(SC)ccc1C(=O)Nc1cccc(C)n1	243.6*	·	43.5	0.3	1.01	69.5*
CCOC(=O)C1CCN(C(=O)c2c(C)oc3c2C(=O)c2ccccc2C3=O)CC1	-30.8	28.5	52.1*	1	0.43	-2.0
C=CCn1nc(C(=O)Nc2ccc(OC)cc2)cc1-c1sc(NC(=O)c2ccccc2)nc1C	·	·	14.8	·	·	·
